Shown are actives, neighbours in structure and some others; about 2.3% of the full set was active somewhere.
Rpn11 inh – blocks the human proteasome subunit Rpn11 | hit rate 0.59% among 360,000 | human 26S proteasome, Ub4-pepOG fluorescence polarization; 20S core pre-blocked with epoxomicin | AID 588493 | calls only at 20 µM;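 active = inhibition at 20 µM, scaled to each plate's controls, above about 33%, limit read from the data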
TPT1 inhibitor – inhibitors of Candida albicans tRNA 2'-phosphotransferase TPT1; recombinant caTPT1, FP RNA substrate dephosphorylation; inhibition, % at 5 µM; hit rate 0.81% among 300,000; AID 1962;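 active = inhibition above the mean of all tested compounds plus 3 SD, set per screening campaign, cut at about 24% in these data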;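 note: plate controls were DMSO alone for no effect and ferristatin control at 100 nM for full effect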
CRFR2-BP antag – blocks CRF-induced signaling of the CRF-BP/CRF-R2 complex. HEK293 CRF-R2/CRF-BP, CRF-induced calcium fluorescence. inhibition, % at 11.8 µM. hit rate 0.59% among 350,000;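 active = inhibition of the ligand-induced calcium signal above about 50% at the single tested concentration, limit read from the data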
CRFR2-BP ag – agonists of human CRF-binding protein/CRF-R2 receptor complex | HEK293 CRF-R2/CRF-BP, calcium dye fluorescence (FLIPR); percent of saturating CRF peptide response | activation, % at 13.2 µM | hit rate 0.46% among 350,000 | AID 588473;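 active = activation of at least 50%, plus an integration ratio under a set limit after plate pattern correction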;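 note: plate controls were neutral control wells without compound for no effect and CRF at EC100 for full effect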
HNF4A DNA FP – change in binding of human HNF4 alpha to DNA; HNF4a-FITC DNA binding, fluorescence polarization, 1 h; activity change, % at 10 µM; hit rate 0.3% among 360,000; P41235; in the data active = activity change above about 30%, passing the limit was not always enough
Target sequence (P41235 whole entry, looked up): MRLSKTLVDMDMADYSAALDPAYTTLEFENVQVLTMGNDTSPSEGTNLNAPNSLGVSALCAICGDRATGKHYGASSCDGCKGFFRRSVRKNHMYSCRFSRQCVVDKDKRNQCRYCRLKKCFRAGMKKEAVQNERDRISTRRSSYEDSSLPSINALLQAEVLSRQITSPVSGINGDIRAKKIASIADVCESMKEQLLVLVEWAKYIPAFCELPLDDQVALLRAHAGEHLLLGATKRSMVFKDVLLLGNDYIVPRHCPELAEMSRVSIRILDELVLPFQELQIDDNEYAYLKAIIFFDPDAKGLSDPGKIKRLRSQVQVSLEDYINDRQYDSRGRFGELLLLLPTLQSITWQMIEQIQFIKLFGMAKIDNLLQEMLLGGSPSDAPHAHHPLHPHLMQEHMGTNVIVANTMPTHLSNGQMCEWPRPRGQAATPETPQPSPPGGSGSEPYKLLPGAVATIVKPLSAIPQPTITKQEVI
CSN inh – CSN deneddylation inhibition; inhibition, % at 12.5 µM; Purified CSN, SCF-Nedd8-OG deneddylation, fluorescence polarization; hit rate 0.38% among 360,000; Q92905;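 active = pattern-corrected inhibition above about 35%, with an unprinted fluorescence ratio check between 0.5 and 1.5, limit read from the data, passing the limit was not always enough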;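 note: 0% = enzyme with substrate and 100% = substrate without enzyme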
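Assay system: purified human Csn5 enzyme expressed in HEK293T cells; Input: 0.24 nM Csn5 enzyme, final concentration; Reagent: 10 nM SCFSkp2-Nedd8OG; Compound dosing: 12.5 µM single point; Times: reaction 90 min, room temperature; Technique: fluorescence polarization readout.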
* = called active by the depositor; i = inactive; . = no result given; + = active, no number; ! = not confirmed by another sample.

SMILES	Rpn11 inh	TPT1 inhibitor	CRFR2-BP antag	CRFR2-BP ag	HNF4A DNA FP	CSN inh
C=CCOc1ccc(/C=C2\SC(=S)N(NS(=O)(=O)c3ccccc3)C2=O)cc1	i	0	53*	1	1	13
Cn1nc(C(=O)OCc2ccc(Br)cc2F)c2ccccc2c1=O	i	-1	1	1	-2	4
O=C(O)CSc1nc2ccc(Br)cc2[nH]1	i	.	-3	0	4	70*
CC(C)(C)c1ccc(S(=O)(=O)N2CC(C(=O)O)Oc3ccc(Cl)cc32)cc1 (stereo not given)	i	-2	9	-1	0	1
CCOc1ccc(NS(=O)(=O)c2ccc(C(=O)NCC3(N4CCCCC4)CCCCC3)cc2)cc1	i	5	-36	62*	1	-2
COCCNC(=O)C1(C)CCCN(Cc2ccc(Oc3ccccc3)cc2)C1 (stereo not given)	i	.	.	.	0	7
Cc1ccc(C)c(N(C(=O)c2csnn2)C(C(=O)NC2CCCCC2)c2cccnc2)c1 (stereo not given)	i	3	-2	-1	2	3
CC(=O)N/N=C/c1cc(C)n(-c2ccc(Br)cc2)c1C	i	2	-14	-1	2	0
Nc1nc(-c2c[nH]c3ccccc23)cs1	i	7	-6	0	6	5
Cc1ccc(S(=O)(=O)NCC(=O)OCC(=O)Nc2ccccc2OC(F)F)cc1	i	0	24	-1	6	-4
O=S(=O)(NC1CCCCC1N1CCN(c2ccccc2F)CC1)c1ccc(Cl)cc1 (stereo not given)	i	-3	-66	93*	4	3
O=C(N/N=C/c1ccc2c(c1)OCO2)c1ccc(NC(=O)c2ccccc2Cl)cc1	i	0	8	1	4	-3
Cc1ccc(/C=C2/SC(=S)N(c3ccc(S(=O)(=O)Nc4nccs4)cc3)C2=O)cc1	i	3	59*	-1	-1	14
CCOC(=O)c1c(C)[nH]c(C(=O)OCC(=O)NC(C)C)c1C	i	-3	9	1	0	-3
CCOc1cc(C)c(C(C)C)cc1S(=O)(=O)N1CCN(C)CC1	i	-5	-4	1	0	-2
CC(C)Cn1cnc2c(SCc3ccccc3)nc(N)nc21	i	.	68*	2	1	-5
Nc1nnc(SCc2ccccc2Cl)s1	i	-3	0	-1	1	-5
O=c1ccc(-c2ccc(S(=O)(=O)NCc3cccc(Br)c3)s2)n[nH]1	i	-2	21	-3	36*	-4
COc1ccc2[nH]cc(C(=O)CN3CCCCC3)c2c1	i	3	-15	59*	1	-5
CCCCN(C(=O)c1ccc2c(c1)S(=O)(=O)N=C1CCCCCN12)c1c(N)n(CCCC)c(=O)[nH]c1=O	i	1	96*	-1	2	5
C#CCOCCOCCOCCNc1nc(N2CCN(C(=O)CCCCCCCCCCNC(=O)[C@H](CCCCN)n3cc(CCO)nn3)CC2)nc(N2CCN(C(=O)CCCCCCCCCCNC(=O)[C@H](CCCN=C(N)N)n3cc(C[C@@H](C)CC)nn3)CC2)n1	+	5	-43	18	164	109*
COc1ccc(N/N=C(/C)c2cnnc(-c3ccccc3)n2)cc1	.	3	-2	0	46*	26
O=c1cc(-c2ccccc2)nc2cc(-c3ccco3)[nH]n12	i	-6	-9	-1	-3	6
COc1ccc(NS(=O)(=O)c2ccc(C)cc2)c([N+](=O)[O-])c1	i	-5	30	-9	-1	-1
CSCCC(NC(=O)c1cccc(C)c1)C(=O)NNC(=O)c1cccs1 (stereo not given)	i	.	66*	0	4	0
SMILES	Rpn11 inh	TPT1 inhibitor	CRFR2-BP antag	CRFR2-BP ag	HNF4A DNA FP	CSN inh
Cc1[nH]c2ccccc2c1SCCNC(=O)c1ccc(S(=O)(=O)N2CCCC2)cc1	i	0	114*	-4	4	0
CN(Cc1ccccc1)S(=O)(=O)c1nnc(NC(=O)c2ccc(F)cc2)s1	i	4	59*	0	-5	4
CCn1nc(NC(=O)c2ccncc2)c2cc3cccc(C)c3nc21	i	0	-15	1	-3	-1
O=C(Nc1ccccc1)c1cccc2c(-c3cccnc3)coc12	i	.	.	.	0	3
COc1cc(-c2coc3c(C(=O)NCc4ccc(OC)c(OC)c4)cccc23)ccc1O	i	.	.	.	-7	-2
O=C(NCCN1CCCCC1)c1cccc2c1C(=O)c1ccc(N3CCCC3)cc1S2(=O)=O	.	.	-3	17	61	33
Cc1nnc(-c2cccc(Br)c2)c2cn(-c3ccccc3)nc12	.	-2	14	-5	144	-76
Cc1ccc(-n2nnc3c(=O)n(CC(=O)c4ccccc4)cnc32)cc1	i	-5	-11	1	-1	1
CCCCCCc1cc2cc(C(=O)Nc3ccccc3)c(=O)oc2cc1O	i	-1	-2	39	3	1
Cc1ccc(S(=O)(=O)NCCC(=O)Oc2ccc3ccc(=O)oc3c2)cc1	i	3	4	0	5	41*
O=CN/N=C/c1c(O)ccc2ccccc12	i	3	-62	88*	-25	-15
Cc1ccc(CN2CCN(C3CCOCC3)CC2CCO)cc1 (stereo not given)	i	-2	80*	1	2	-3
C#CCOCCOCCOCCNc1nc(N2CCN(C(=O)CCCCCCCCCCNC(=O)[C@H]([C@@H](C)CC)n3cc(CCCCCN)nn3)CC2)nc(N2CCN(C(=O)CCCCCCCCCCNC(=O)[C@@H]([C@H](C)O)n3cc(C)nn3)CC2)n1	+	-6	-20	7	15	17
CC12CC3CC(C)(C1)CC(C(O)CN1CCOCC1)(C3)C2 (stereo not given)	i	-2	-11	0	-1	0
C#CCOCCOCCOCCNc1nc(N2CCN(C(=O)C([C@@H](C)O)n3cc([C@@H](N)CCCCN)nn3)CC2)nc(N2CCN(C(=O)[C@H](CO)n3cc([C@@H](N)C(C)C)nn3)CC2)n1 (stereo not given in full)	i	.	-10	-1	78*	25
N#CC1=C(N)OC2=C(C(=O)CC(c3ccccc3)C2)C1c1ccc2c(c1)OCO2 (stereo not given)	i	0	59*	-2	1	-2
Cc1cc(SC(C)C(=O)O)nc2ccccc12 (stereo not given)	i	4	4	-1	-3	12
CC(C)=CCc1c(O)cc(O)c2c1OC(c1ccc(O)cc1)CC2=O (stereo not given)	i	-3	10	-1	1	1
Cc1ccc(NC(=O)CSc2nnc(CNC(=O)c3ccco3)n2C)cc1	i	-3	-7	-1	4	-3
CCCC(=O)NCC(c1cccs1)S(=O)(=O)c1ccc(Cl)cc1 (stereo not given)	i	4	-14	3	1	-2
C=CCN1C(c2cccc(C(F)(F)F)c2)=CS/C1=C(/C#N)c1nnc(N2CCOCC2)n1-c1ccccc1	i	0	-2	108*	7	-15

Compound activity deposited in PubChem by several laboratories.
